The record followed here is ChEMBL document CHEMBL1128432, “Structure-activity relationships for inhibition of type 1 and 2 human 5 alpha-reductase and human adrenal 3 beta-hydroxy-delta 5-steroid dehydrogenase/3-keto-delta 5-steroid isomerase by 6-azaandrost-4-en-3-ones: optimization of the C17 substituent” (J Med Chem, 1995).

Data set [1] in a line: Plasma half life in beagles after iv administration of 5 mg/kg. The data set is classed as ADME, organism-based, Canis lupus familiaris. Also on record: dose 5 mg/kg, route intravenous. Conditions: beagle, dog. Summed up: (§1)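 Male beagles dosed intravenously (5 mg/kg for these lines), 2–5 animals. Blood half-life measured in hours after iv dosing; % bioavailability reported alongside.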

Data set [2] is described as follows: Bioavailability in dog (Beagle) at t1/2 (dose 5 mg/kg i.v.). The data set is classed as ADME, organism-based, Canis lupus familiaris. To be noted: in vivo, iv, 5 mg/kg. In short, it runs like this: as §1
In data set [3] the target is T1, 3-oxo-5-alpha-steroid 4-dehydrogenase 1 (Homo sapiens, UniProt P18405).
T1 sequence (P18405 whole entry): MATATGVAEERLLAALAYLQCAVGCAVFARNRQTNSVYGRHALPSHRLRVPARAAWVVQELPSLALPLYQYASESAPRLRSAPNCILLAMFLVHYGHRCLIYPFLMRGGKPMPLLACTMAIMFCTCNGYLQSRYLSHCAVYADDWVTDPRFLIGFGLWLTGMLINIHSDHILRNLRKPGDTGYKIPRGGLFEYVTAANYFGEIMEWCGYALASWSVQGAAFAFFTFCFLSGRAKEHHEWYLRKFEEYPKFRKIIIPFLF
As to the kind of experiment: Inhibition of recombinant steroid 5-alpha-reductase type I.

Data set [4] addresses T2, 3-oxo-5-alpha-steroid 4-dehydrogenase 2 (Homo sapiens, UniProt P31213).
T2 sequence (P31213 whole entry): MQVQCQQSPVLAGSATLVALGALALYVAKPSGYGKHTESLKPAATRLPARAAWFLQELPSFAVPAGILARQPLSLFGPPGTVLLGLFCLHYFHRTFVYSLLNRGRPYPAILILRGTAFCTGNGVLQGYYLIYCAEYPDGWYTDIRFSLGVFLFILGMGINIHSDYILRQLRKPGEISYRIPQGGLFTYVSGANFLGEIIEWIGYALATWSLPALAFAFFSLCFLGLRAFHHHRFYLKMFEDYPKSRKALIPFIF
As to the kind of experiment: Inhibitory activity measured on human steroid 5-alpha-reductase type 2.

The next data set has as its system Rattus norvegicus. Description: % reduction in prostate weight when compared with T-treated controls was measured in castrated rat at 10 mg/kg/day po administration. The data set is classed as functional, Prostate gland. Summed up:
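Castrated male rats, 8 per group, given 10 mg/kg/day orally alongside testosterone. The readout is ventral prostate weight reduction versus testosterone-treated controls, expressed relative to finasteride run as an internal standard in each experiment.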

The nature of data set [5]: Inhibition of recombinant human adrenal 3-beta-hydroxy-delta-5-steroid dehydrogenase.

Regarding `C[C@]12CCC(=O)C(Cl)=C1NCC1C2CC[C@@]2(C)C1CC[C@@H]2C(=O)NC1(c2ccc(Cl)cc2)CCCC1` (stereo partly specified), the half-life in data set [1] was 19 h. The same molecule gave a bioavailability in data set [2] of 74%. Further, the Ki in data set [3] is 600 pM; in data set [5], 490000 pM. In addition, the IC50 in data set [4] was under 100 pM. The “Reduction of prostate weight” value with Rattus norvegicus was found to be 49%.
